Data taken from ChEMBL document CHEMBL1938334, “Quinoline tricyclic derivatives. Design, synthesis and evaluation of the antiviral activity of three new classes of RNA-dependent RNA polymerase inhibitors” (Bioorg Med Chem, 2011).

What was measured:
[1] = tested on: Yellow fever virus; assay: Antiviral activity against Yellow fever virus 17D Stamaril Pasteur J07B01 infected in hamster BHK21 cells assessed as inhibition of virus-induced cytopathogenicity after 3 to 4 days by MTT assay; assay type: functional, cell-based; details: Stamaril Pasteur J07B01, BHK-21
In short: (§1)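 Host cells were seeded in 96-well plates at 3×10^4 cells/well (MDBK) or 5×10^4 cells/well (BHK-21) and grown to confluent monolayers overnight. They were infected at m.o.i. 0.01 in maintenance MEM with 0.5% inactivated FBS. Serial compound dilutions were added after 1 h. Viability was read by MTT after 3–4 days at 37 °C. EC50 was taken by linear regression against untreated controls. Mean of three determinations.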

[2] = Cytotoxicity against african green monkey Vero 76 cells after 48 to 96 hrs by crystal violet staining; assay type: cell-based; details: chlorocebus sabaeus
In short: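 Vero-76 cells were seeded at 4×10^5 cells/mL in D-MEM with L-glutamine, kanamycin and 10% FBS, then exposed to serial compound dilutions at 37 °C, 5% CO2 for 48–96 h. Viability was read by crystal violet staining. 50% cytotoxic concentration by linear regression relative to untreated controls; mean of three independent determinations.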

[3] = Cytotoxicity against human MT4 cells after 96 hrs by MTT assay; assay type: cell-based
In short: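 Exponentially growing MT-4 cells seeded at 1×10^5 cells/mL in RPMI-1640 with 10% FBS, penicillin and streptomycin. Incubated with serial compound dilutions at 37 °C, 5% CO2 for 96 h; viability by MTT. CC50 by linear regression relative to untreated controls; mean of three independent determinations.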

[4] = tested on: Poliovirus 1; assay: Antiviral activity against Human poliovirus 1 strain Sabin Chat infected in african green monkey Vero 76 cells assessed as virus-induced reduction of plaque formation after 2 days using crystal violet staining; assay type: functional, cell-based; details: Enterovirus C, 48 h
[5] = Cytotoxicity against MDBK cells after 48 to 96 hrs by MTT assay; assay type: cell-based, Bos taurus; details: cattle
In short: (§2)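 MDBK seeded at 6×10^5 and BHK at 1×10^6 cells/mL in MEM-Earle's with L-glutamine, 1 mM pyruvate, kanamycin, plus 10% horse serum (MDBK) or 10% FBS (BHK). Cells were grown at 37 °C, 5% CO2 with serial compound dilutions (DMSO stocks diluted in medium). Viability by MTT after 48–96 h. CC50 was taken by linear regression versus untreated controls; three independent determinations.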

[6] = Cytotoxicity against BHK21 cells after 48 to 96 hrs by MTT assay; assay type: cell-based, Mesocricetus auratus, BHK-21; details: hamster; in short: as §2
[7] = tested on: Human immunodeficiency virus 1; assay: Antiviral activity against HIV1 3B infected in human MT4 cells assessed as inhibition of virus-induced cytopathogenicity after 4 days by MTT assay; assay type: functional, organism-based; details: Human immunodeficiency virus 1, 3B, MT4, 96 h
In short: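 MT-4 cells (1×10^4 per well) were infected with HIV-1 IIIB at 100 CCID50, m.o.i. 0.01, together with serial compound dilutions. Viability was read by MTT after 4 days at 37 °C. EC50 was taken by linear regression versus untreated controls. Mean of three determinations.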

[8] = tested on: Human alphaherpesvirus 1; assay: Antiviral activity against Human herpesvirus 1 strain KOS infected in african green monkey Vero 76 cells assessed as reduction of virus-induced plaque formation after 3 days using crystal violet staining; assay type: functional, organism-based; details: Human alphaherpesvirus 1, KOS, 72 h
[9] = tested on: Human orthopneumovirus; assay: Antiviral activity against Human respiratory syncytial virus A2 infected in african green monkey Vero 76 cells assessed as reduction of virus-induced plaque formation after 5 days using crystal violet staining; assay type: functional, organism-based; details: 120 h
[10] = Antiviral activity against Bovine viral diarrhea virus 1-NADL infected in MDBK cells assessed as inhibition of virus-induced cytopathogenicity after 3 to 4 days by MTT assay; assay type: functional, cell-based; details: Bovine viral diarrhea virus isolates and strains; in short: as §1
[11] = tested on: Coxsackievirus B5; assay: Antiviral activity against Human coxsackievirus B5 Ohio-1 infected in african green monkey Vero 76 cells assessed as reduction of virus-induced plaque formation after 3 days using crystal violet staining; assay type: functional, organism-based; details: Enterovirus B, Ohio-1, Vero, 72 h
[12] = Antiviral activity against Vaccinia virus Lister Elstree infected in african green monkey Vero 76 cells assessed as reduction of virus-induced plaque formation after 3 days using crystal violet staining; assay type: functional, cell-based; details: 72 h
[13] = tested on: Vesicular stomatitis Indiana virus; assay: Antiviral activity against clinical isolate Vesicular stomatitis Indiana virus infected in african green monkey Vero 76 cells assessed as reduction of virus-induced plaque formation after 2 days using crystal violet staining; assay type: functional, organism-based; details: 48 h
[14] = tested on: Reovirus sp.; assay: Antiviral activity against Reovirus type-1 3651 infected in hamster BHK21 cells assessed as inhibition of virus-induced cytopathogenicity after 3 to 4 days by MTT assay; assay type: functional, organism-based; details: Reovirus sp., 3651, BHK-21; in short: as §1

| Structure (SMILES) | EC50 [1] | CC50 [2] | CC50 at 96 h [3] | EC50 [4] | CC50 [5] | CC50 [6] | EC50 [7] | EC50 [8] | EC50 [9] | EC50 [10] | EC50 [11] | EC50 [12] | EC50 [13] | EC50 [14] |
| --- | --- | --- | --- | --- | --- | --- | --- | --- | --- | --- | --- | --- | --- | --- |
| O=C(CCl)Cn1nnc2cc3cccnc3c(Cl)c21 | > 65 µM | > 100 µM | 23 µM | > 100 µM | 21 µM | 65 µM | > 23 µM | > 100 µM | > 100 µM | > 21 µM | > 100 µM | > 100 µM | > 100 µM | > 65 µM |
| Oc1ccnc2c(Cl)c3[nH]nnc3cc12 | > 100 µM | > 100 µM | > 100 µM | > 100 µM | > 100 µM | > 100 µM | > 100 µM | > 100 µM | > 100 µM | > 100 µM | > 100 µM | > 100 µM | > 100 µM | ≥ 100 µM |
| O=[N+]([O-])c1c2cccnc2c(Cl)c2[nH]nnc12 | > 100 µM | > 100 µM | > 100 µM | > 100 µM | > 100 µM | > 100 µM | > 100 µM | > 100 µM | > 100 µM | 23 µM | > 100 µM | > 100 µM | > 100 µM | > 100 µM |
| N#CCn1nnc2c(Cl)c3ncccc3cc21 | > 100 µM | > 100 µM | 62 µM | > 100 µM | > 100 µM | > 100 µM | > 62 µM | 51 µM | > 100 µM | 23 µM | > 100 µM | > 100 µM | > 100 µM | > 100 µM |
| N#CCn1nnc2cc3cccnc3c(Cl)c21 | > 100 µM | > 100 µM | 100 µM | > 100 µM | > 100 µM | > 100 µM | > 100 µM | > 100 µM | > 100 µM | 100 µM | > 100 µM | > 100 µM | > 100 µM | > 100 µM |
| O=C(CCl)Cn1nnc2c(Cl)c3ncccc3cc21 | > 85 µM | > 100 µM | 21 µM | > 100 µM | 53 µM | 85 µM | > 21 µM | > 100 µM | > 100 µM | > 53 µM | > 100 µM | > 100 µM | > 100 µM | > 85 µM |
| c1ccc(-c2nc3cc4cccnc4cc3[nH]2)cc1 | > 40 µM | > 100 µM | 28 µM | 37 µM | 80 µM | 40 µM | > 28 µM | > 100 µM | > 100 µM | 10 µM | 19 µM | > 100 µM | > 100 µM | 13 µM |
| Clc1c2ncccc2cc2nc(-c3ccccc3)[nH]c12 | > 35 µM | > 100 µM | 29 µM | 53 µM | 65 µM | 35 µM | > 29 µM | > 100 µM | > 100 µM | 4 µM | 36 µM | > 100 µM | > 100 µM | 10 µM |
| Clc1ccc(-c2nc3cc4cccnc4cc3[nH]2)cc1 | > 100 µM | > 100 µM | 100 µM | > 100 µM | > 100 µM | > 100 µM | > 100 µM | > 100 µM | > 100 µM | 18 µM | 43 µM | > 100 µM | > 100 µM | > 100 µM |
| Nc1ccc(-c2nc3cc4cccnc4c(Cl)c3[nH]2)cc1 | > 42 µM | > 100 µM | 15 µM | > 100 µM | 45 µM | 42 µM | > 15 µM | > 100 µM | > 100 µM | 10 µM | 78 µM | > 100 µM | > 100 µM | > 42 µM |
| CC(=O)Nc1ccc(-c2nc3cc4cccnc4c(Cl)c3[nH]2)cc1 | > 100 µM | > 100 µM | > 100 µM | > 100 µM | > 100 µM | > 100 µM | > 100 µM | > 100 µM | > 100 µM | 11 µM | > 100 µM | > 100 µM | > 100 µM | 51 µM |
| COc1ccccc1-c1nc2cc3cccnc3cc2[nH]1 | > 32 µM | 75 µM | 14 µM | > 75 µM | 11 µM | 32 µM | > 14 µM | > 75 µM | > 75 µM | ≥ 11 µM | 47 µM | > 75 µM | > 75 µM | > 32 µM |
| Clc1ccc(-c2nc3cc4cccnc4cc3[nH]2)cc1Cl | > 100 µM | > 100 µM | > 100 µM | > 100 µM | > 100 µM | > 100 µM | > 100 µM | > 100 µM | > 100 µM | > 100 µM | > 100 µM | > 100 µM | > 100 µM | > 100 µM |
